The test system of assay [1] is Rattus norvegicus. The assay is described as follows: Tested for diarrheal side effects in rats by intragastric administration. It is filed as functional. The settings on record: po. The method, boiled down: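 Adult male Charles River rats (210–230 g), individually housed, fasted 24 h with water ad libitum. Logarithmically graded prostaglandin doses given orally, N = 6–12 per group. Diarrhea scored all-or-none for 8 h after dosing. ED50 and 95% confidence intervals by logistic regression.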

The subject of assay [2] is Canis familiaris. The assay is described as follows: Tested for gastric antisecretory activity in dogs by intrapouch administration. It is filed as functional. Particulars: Canis lupus familiaris, Stomach. A digest of the protocol: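 Adult female beagles (6–11 kg) with Pavlov pouches; after a 30-min basal collection, drug given into the pouch via Thomas cannula in pH 7.4 isoosmotic phosphate buffer with up to 20% ethanol. Fed 10–12 oz canned food 30 min later. Gastric juice collected at 30-min intervals for 4 h; acid output = volume × acidity. Percent reduction from control over 2–5 doses, 2–7 dogs/dose. ED50 by linear regression, 95% limits by Fieller's method.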

Each structure is given as a SMILES string. A value given as a limit tells only on which side of the number the result lay.

Usually ED50 stands for the dose that gives a 50% effect, or the effect in half of the subjects. Lower therefore signals greater potency. On to `COC(=O)CC/C=C\CC[C@H]1C(=O)C[C@@H](O)[C@@H]1/C=C/C[C@@](C)(O)C#CC1=CCCC1`, for which the 50% effective dose (ED50) in assay [1] was over 3160 µg/kg; in assay [2], 2.8 µg/kg.
Take `COC(=O)CC/C=C\CC[C@H]1C(=O)C[C@@H](O)[C@@H]1/C=C/CC(C)(O)CCC1=CCCC1` (stereo partly specified): the 50% effective dose (ED50) in assay [1] was found to be 1180 µg/kg; in assay [2], 0.1 µg/kg.
With `COC(=O)CC/C=C\CC[C@H]1C(=O)C[C@@H](O)[C@@H]1/C=C/C[C@@](C)(O)/C=C/C1=CCCC1`, the values for the median effective dose (ED50) in assay [1] and in assay [2] were over 3160 µg/kg and 0.02 µg/kg, respectively.
Take `COC(=O)CC/C=C\CC[C@H]1C(=O)C[C@@H](O)[C@@H]1/C=C/C[C@@](C)(O)/C=C/C1CCCC1`: the figures for the 50% effective dose (ED50) in assay [1] and in assay [2] were 1950 µg/kg and 0.3 µg/kg, respectively.
As to `COC(=O)CC/C=C\CC[C@H]1C(=O)C[C@@H](O)[C@@H]1/C=C/C[C@@](C)(O)/C=C/C1CC1`, the figures for the ED50 in assay [1] and in assay [2] were 402 µg/kg and 0.1 µg/kg, respectively.
In the case of `COC(=O)CC/C=C\CC[C@H]1C(=O)C[C@@H](O)[C@@H]1/C=C/C[C@@](C)(O)/C=C/C1CCC1`, the ED50 came to 530 µg/kg in assay [1] and 0.05 µg/kg in assay [2].
Regarding `COC(=O)CC/C=C\CC[C@H]1C(=O)C[C@@H](O)[C@@H]1/C=C/C[C@@](C)(O)/C=C/C1=CCCCC1`, the figures for the ED50 in assay [1] and in assay [2] were over 3160 µg/kg and 0.3 µg/kg, respectively.
For the compound `COC(=O)CC/C=C\CC[C@H]1C(=O)C[C@@H](O)[C@@H]1/C=C/C[C@@](C)(O)/C=C/C1(C)CC1`, the figures for the ED50 in assay [1] and in assay [2] were 1340 µg/kg and 0.02 µg/kg, respectively.

These data come from ChEMBL document CHEMBL1124982, “Chemistry and structure-activity relationships of C-17 unsaturated 18-cycloalkyl and cycloalkenyl analogues of enisoprost. Identification of a promising new antiulcer prostaglandin” (1990).
